Measurements published in ChEMBL document CHEMBL4808178 (J Med Chem, 2021).
Values after ≈ are worked out from the molar mass of the structure shown. Active and inactive are the calls of the source. The calls are words filed in the database; no cut-off is given here.

Tests used:
[1] = test system: HCT-116; assay: Induction of apoptosis in human HCT116 cells assessed as viable cells at 10 uM after 24 hrs by annexin V-FITC/propidium iodide staining based flow cytometry (reference value: 88.3%); format: functional; settings: read-out: Activity
[2] = target: Glycogen synthase kinase-3 beta (Homo sapiens) (UniProt P49841); assay: Inhibition of GSK3beta phosphorylation at serine 9 in human HCT-116 cells after 24 hrs by Western blot analysis; format: cell-based; settings: dose 5-20 µM
How it was run: (§1)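 HCT-116 cells at 2 × 10⁵ cells/mL in DMEM/10% FBS, grown 12 h at 37 °C, then treated 24 h (vehicle DMSO). Lysates quantified by BCA, run on 10% SDS-PAGE, PVDF transfer, blocked in 5% milk/TBST, primary antibodies 4 °C overnight, HRP secondary 2 h, chemiluminescent detection; normalized to β-actin, n = 3.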

[3] = test system: HCT-116; assay: Effect on Wnt/beta-Catenin signaling in human HCT116 cells assessed as reduction in cyclin-D1 mRNA level at 20 uM after 24 hrs by RT-qPCR analysis; format: functional, cell-based
How it was run: (§2)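 HCT-116 cells treated 24 h; total RNA by TRIZOL, one-step RT-qPCR: 55 °C 10 min, 95 °C 1 min, then 39 cycles of 95 °C 10 s and 60 °C 30 s, with melting-curve and no-template controls. β-Actin as internal standard; relative expression by 2^−ΔΔCt, mean ± SD (n = 3).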

[4] = target: Dual specificity protein kinase CLK2 (Homo sapiens, UniProt P49760); assay: Inhibition of human CLK2 incubated for 2 hrs
[5] = test system: HCT-116; assay: Effect on Wnt/beta-Catenin signaling in human HCT116 cells assessed as reduction in c-Myc mRNA level at 20 uM after 24 hrs by RT-qPCR analysis; format: functional, cell-based; how it was run: as §2
[6] = target: T1, Aldehyde dehydrogenase 1A1 (Homo sapiens) (UniProt P00352); assay: Inhibition of ALDH1A1 in human HCT116 cells assessed as reduction in mRNA transcriptional level at 20 uM after 24 hrs by RT-qPCR analysis; format: cell-based; settings: HCT-116; how it was run: as §2
T1 sequence (whole entry): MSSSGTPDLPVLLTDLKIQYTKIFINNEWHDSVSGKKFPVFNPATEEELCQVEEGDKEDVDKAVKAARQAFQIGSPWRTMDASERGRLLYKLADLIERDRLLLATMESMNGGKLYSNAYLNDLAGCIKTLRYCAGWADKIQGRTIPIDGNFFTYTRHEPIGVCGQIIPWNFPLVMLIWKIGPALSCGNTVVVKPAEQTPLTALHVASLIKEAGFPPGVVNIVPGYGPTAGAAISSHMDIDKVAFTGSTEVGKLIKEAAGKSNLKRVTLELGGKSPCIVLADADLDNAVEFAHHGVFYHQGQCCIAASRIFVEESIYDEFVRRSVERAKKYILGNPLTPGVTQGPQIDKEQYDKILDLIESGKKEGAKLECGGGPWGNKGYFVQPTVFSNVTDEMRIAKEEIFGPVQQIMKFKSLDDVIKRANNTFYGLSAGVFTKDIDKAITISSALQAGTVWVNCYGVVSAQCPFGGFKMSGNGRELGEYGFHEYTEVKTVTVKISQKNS

[7] = Thermodynamic solubility of the compound in phosphate buffer at pH 6.8 after overnight incubation by shake flask method; format: physicochemical; settings: read-out: Therm_solubility
How it was run: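 Shake-flask method: solid added to pH 6.8 phosphate buffer at nominal 2 mg/mL, sonicated 10 min, shaken overnight 800 rpm at room temperature; phases separated by centrifugation 5000 rpm 20 min before supernatant quantitation.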

[8] = Tmax in Sprague-Dawley rat at 25 mg/kg, po measured up to 48 hrs by LC-MS/MS analysis; format: ADME, organism-based; settings: in vivo
How it was run: (§3)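 Overnight-fasted male SD rats (250−270 g, n = 3/group), single oral 25 mg/kg in 5% CMC-Na (reference sodium salt in phosphate buffer); plasma at 0.25–48 h (12 timepoints), stored −40 °C; LC−MS/MS with internal-standard calibration 3–3000 ng/mL; parameters fitted by model.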

[9] = test system: HCT-116; assay: Inhibition of cell stemness in human HCT116 cells assessed as reduction in OCT4 mRNA transcription levels at 20 uM after 24 hrs by RT-qPCR analysis; format: functional, cell-based
How it was run: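 Sorted ALDH⁺ HCT-116 cells treated 24 h; TRIZOL RNA, one-step RT-qPCR (RT 10 min 55 °C; 95 °C 1 min; 39 cycles 95 °C 10 s/60 °C 30 s) with melting-curve check; β-actin reference; fold change by 2^−ΔΔCt; t test, mean ± SD, n = 3.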

[10] = test system: HCT-116; assay: Induction of apoptosis in human HCT116 cells assessed as down regulation of pro-caspase 9 level at 20 uM incubated for 24 hrs by Western blot analysis; format: functional, cell-based; how it was run: as §1
[11] = target: T1, Aldehyde dehydrogenase 1A1 (Homo sapiens); assay: (§4) Inhibition of human ALDH1A1 incubated for 2 hrs
[12] = target: T2, Aldehyde dehydrogenase 1A1 (Homo sapiens, UniProt P00352); assay: as §4
T2 sequence (P00352 whole entry): T1 sequence (whole entry)

[13] = test system: HCT-116; assay: Induction of apoptosis in human HCT116 cells assessed as viable cells at 20 uM after 24 hrs by annexin V-FITC/propidium iodide staining based flow cytometry (reference value: 88.3%); format: functional; settings: read-out: Activity
[14] = Toxicity in BALB/c mouse xenografted with human HCT116 cells assessed as effect on heart tissue at 60 to 90 mg/kg, po administered twice daily for 4 weeks and measured every 3 days by HE staining based assay; format: organism-based, HCT-116; settings: in vivo, 672 h, dose 60-90 mg/kg
How it was run: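 Male 5-week BALB/c nude mice (16−18 g), 0.2 mL of 5 × 10⁷ cells/mL HCT-116 injected into right armpit; at ~100 mm³ randomized, 5/group; intragastric 60 or 90 mg/kg twice daily for 4 weeks; tumor volume and body weight every 3 days; after sacrifice heart, liver, spleen, lung, kidney HE-stained.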

[15] = target: Epidermal growth factor receptor (Homo sapiens) (UniProt P00533); assay: Inhibition of EGFR (unknown origin) assessed as residual activity at 1 uM relative to control
How it was run: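 Single-concentration screen at 1 μmol/L against a panel of 208 kinases, run as a commercial service; activity expressed relative to control.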

[16] = test system: HCT-116; assay: Induction of apoptosis in human HCT116 cells assessed as late apoptotic cells at 5 uM after 24 hrs by annexin V-FITC/propidium iodide staining based flow cytometry (reference value: 5.1%); format: functional
[17] = Volume of distribution in Sprague-Dawley rat at 25 mg/kg, po measured up to 48 hrs by LC-MS/MS analysis; format: ADME, organism-based; settings: in vivo; how it was run: as §3

Chain of Glycogen synthase kinase-3 beta (Homo sapiens) (P49841 whole entry, looked up): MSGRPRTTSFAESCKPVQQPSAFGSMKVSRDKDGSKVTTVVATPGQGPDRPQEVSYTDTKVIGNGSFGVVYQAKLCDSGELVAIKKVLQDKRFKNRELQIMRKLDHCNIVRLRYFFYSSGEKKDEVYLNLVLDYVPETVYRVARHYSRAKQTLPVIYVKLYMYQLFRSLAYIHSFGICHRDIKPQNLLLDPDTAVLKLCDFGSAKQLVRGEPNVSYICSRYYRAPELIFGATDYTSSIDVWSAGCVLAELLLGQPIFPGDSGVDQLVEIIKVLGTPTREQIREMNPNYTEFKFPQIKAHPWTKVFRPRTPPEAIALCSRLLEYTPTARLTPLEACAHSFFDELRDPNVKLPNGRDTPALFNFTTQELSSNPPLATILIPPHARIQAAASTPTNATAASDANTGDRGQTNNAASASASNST
Chain of Dual specificity protein kinase CLK2 (P49760 whole entry): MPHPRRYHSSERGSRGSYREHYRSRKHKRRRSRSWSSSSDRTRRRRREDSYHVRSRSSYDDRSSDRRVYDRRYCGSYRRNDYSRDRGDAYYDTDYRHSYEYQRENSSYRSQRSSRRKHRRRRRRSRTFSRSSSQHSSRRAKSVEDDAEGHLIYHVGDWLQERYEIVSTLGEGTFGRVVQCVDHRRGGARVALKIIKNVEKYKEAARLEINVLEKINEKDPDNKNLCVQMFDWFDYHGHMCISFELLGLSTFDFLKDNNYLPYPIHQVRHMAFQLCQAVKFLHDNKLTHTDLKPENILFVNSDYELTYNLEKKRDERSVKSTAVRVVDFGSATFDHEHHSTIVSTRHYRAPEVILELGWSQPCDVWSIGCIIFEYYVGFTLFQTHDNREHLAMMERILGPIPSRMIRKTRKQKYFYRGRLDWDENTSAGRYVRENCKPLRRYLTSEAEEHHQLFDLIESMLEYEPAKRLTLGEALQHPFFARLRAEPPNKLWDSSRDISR
Chain of Epidermal growth factor receptor (Homo sapiens) (P00533 whole entry): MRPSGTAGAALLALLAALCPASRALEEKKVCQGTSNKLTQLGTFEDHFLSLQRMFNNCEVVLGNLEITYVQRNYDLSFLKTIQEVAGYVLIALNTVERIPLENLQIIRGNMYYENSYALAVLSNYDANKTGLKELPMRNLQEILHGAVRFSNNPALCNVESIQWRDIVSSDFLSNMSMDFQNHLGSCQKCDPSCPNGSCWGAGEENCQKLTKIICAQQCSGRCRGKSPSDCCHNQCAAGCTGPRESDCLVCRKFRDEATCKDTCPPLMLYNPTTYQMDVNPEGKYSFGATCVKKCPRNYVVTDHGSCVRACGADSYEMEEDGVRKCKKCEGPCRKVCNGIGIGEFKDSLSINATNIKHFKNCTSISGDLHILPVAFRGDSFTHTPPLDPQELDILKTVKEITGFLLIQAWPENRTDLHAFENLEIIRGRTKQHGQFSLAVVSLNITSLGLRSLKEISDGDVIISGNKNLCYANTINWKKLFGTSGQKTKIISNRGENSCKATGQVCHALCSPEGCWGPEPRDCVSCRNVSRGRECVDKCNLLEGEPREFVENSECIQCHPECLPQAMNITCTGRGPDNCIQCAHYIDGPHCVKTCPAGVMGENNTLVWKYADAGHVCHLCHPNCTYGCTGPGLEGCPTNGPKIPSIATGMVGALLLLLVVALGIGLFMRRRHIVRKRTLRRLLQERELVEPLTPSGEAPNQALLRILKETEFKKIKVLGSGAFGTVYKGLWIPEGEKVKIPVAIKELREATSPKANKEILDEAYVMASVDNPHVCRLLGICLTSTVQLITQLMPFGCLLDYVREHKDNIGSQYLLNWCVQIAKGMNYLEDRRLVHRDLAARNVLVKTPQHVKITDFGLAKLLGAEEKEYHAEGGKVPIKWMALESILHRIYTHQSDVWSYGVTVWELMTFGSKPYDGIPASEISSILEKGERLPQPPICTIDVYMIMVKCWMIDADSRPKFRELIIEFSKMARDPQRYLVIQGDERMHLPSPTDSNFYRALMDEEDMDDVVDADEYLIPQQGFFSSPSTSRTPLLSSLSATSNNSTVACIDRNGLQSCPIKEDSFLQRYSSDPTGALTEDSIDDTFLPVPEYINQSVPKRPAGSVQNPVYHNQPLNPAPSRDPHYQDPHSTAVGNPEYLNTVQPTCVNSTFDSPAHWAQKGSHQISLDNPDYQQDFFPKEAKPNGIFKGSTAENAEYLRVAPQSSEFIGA

inhibition [2]: Dose-Dependent Effect | IC50 [4]: 32.7 nM | inhibition [6]: Active | solubility thermodynamic [7]: 0.89 µg/mL (≈ 2.27 µM) | Tmax [8]: 2.33 h | inhibition [11]: Dose-Dependent Effect | IC50 [12]: 100 nM | Activity [15]: 34.1% | Vd [17]: 2.77 L/kg
SMILES: O=C(NCCO)c1ccc2c(c1)nc(Nc1cccc(Cl)c1)c1ccncc12
viability at 10 µM [1]: 56.4% | Activity [3]: Active | Activity [5]: Active | inhibition [9]: Active | Activity [10]: Active | viability at 20 µM [13]: 36% | Activity [14]: Non-Toxic | Activity [16]: 14.3%
